# Bioassay records: PubChem, several laboratories
# Hits are enriched below; roughly 5.7% of the tested compounds scored in any of these assays.
# T cruzi inh: T. cruzi replication inhibition | inhibition, % (concentration not given with the values) | T. cruzi beta-gal in NIH3T3, luminescence, 90 h | 1.4% of 300,000 active | AID 1885;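 active = mean inhibition across valid replicates above about 55%, limit read from the data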;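 note: signal also drops with host cell toxicity which is not excluded here; 0% = plate median of DMSO wells and 100% = zero luminescence signal; higher percent means less beta-gal luminescence so fewer parasites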
#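 System: Mouse NIH/3T3 fibroblasts infected with β-gal-expressing T. cruzi Tulahuen C4 | Quantity: NIH/3T3 cells, 5,000 per well | Reagent: 5000 reporter trypomastigotes per well | Dosing: Compound pinned at 50 nL/well, DMSO | Schedule: 3 h host attachment, then at least 90 h co-culture | Detection: GalScreen luminescence, 60 min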
# Calb FLC: affects C. albicans growth with fluconazole. C. albicans CaCi-2 + fluconazole, Alamar Blue growth, 48 h. growth inhibition, % (test concentration not listed). 0.57% of 300,000 active. AID 1979;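 active = growth inhibition above about 58% in most replicates, limit read from the data, passing the limit was not always enough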;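 note: all wells also contain fluconazole at 8 µg/ml as a sub-toxic cotreatment; 0% = median of DMSO wells and 100% = median of geldanamycin control wells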
# Mdm2 MdmX PPI: inhibitors of human Mdm2/MdmX interaction | O15151+Q00987 | SaOS-2 split-luciferase Mdm2/MdmX complementation, luminescence | inhibition, % at 8 µM | 3% of 330,000 active | AID 485346;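 active = inhibition of at least 50% at 8 µM in the primary screen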
# Target sequence (O15151 whole entry, looked up): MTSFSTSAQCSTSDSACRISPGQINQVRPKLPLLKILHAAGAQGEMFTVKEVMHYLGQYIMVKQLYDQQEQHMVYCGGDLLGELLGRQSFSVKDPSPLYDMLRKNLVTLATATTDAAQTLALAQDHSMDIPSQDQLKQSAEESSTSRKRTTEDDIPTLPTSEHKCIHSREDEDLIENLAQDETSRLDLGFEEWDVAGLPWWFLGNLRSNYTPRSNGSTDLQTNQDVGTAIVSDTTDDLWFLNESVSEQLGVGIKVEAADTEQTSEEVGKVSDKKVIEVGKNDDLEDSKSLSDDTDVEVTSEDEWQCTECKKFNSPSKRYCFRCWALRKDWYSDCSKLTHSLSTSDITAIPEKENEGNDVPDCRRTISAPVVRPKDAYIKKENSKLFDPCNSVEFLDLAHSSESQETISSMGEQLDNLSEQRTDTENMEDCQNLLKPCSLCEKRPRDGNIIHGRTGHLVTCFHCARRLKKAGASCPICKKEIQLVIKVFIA
# Target sequence (Q00987 whole entry, looked up): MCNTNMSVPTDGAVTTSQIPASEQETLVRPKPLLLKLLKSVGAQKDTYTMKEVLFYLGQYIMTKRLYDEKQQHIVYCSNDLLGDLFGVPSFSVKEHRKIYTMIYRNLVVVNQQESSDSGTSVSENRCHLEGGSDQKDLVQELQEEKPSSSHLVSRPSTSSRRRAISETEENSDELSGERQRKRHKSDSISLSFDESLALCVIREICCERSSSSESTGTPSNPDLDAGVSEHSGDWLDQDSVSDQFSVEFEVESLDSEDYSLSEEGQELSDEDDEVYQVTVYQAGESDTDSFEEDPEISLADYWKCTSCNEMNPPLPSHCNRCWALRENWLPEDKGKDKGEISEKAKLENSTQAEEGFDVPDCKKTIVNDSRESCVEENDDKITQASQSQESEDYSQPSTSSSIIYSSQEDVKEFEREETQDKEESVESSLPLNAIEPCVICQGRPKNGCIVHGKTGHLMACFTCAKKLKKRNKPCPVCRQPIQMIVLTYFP
# Beta apoptosis: blocks beta cell apoptosis. INS-1E cytokine-induced death, ATP luminescence, 48 h; percent of positive-control rescue, neutral wells zero. protection from apoptosis, % (no concentration beside the values). 0.8% of 300,000 active. AID 435005;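 active = Every replicate reaches about 75%, or at least half do and their mean reaches it too, limit read from the data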;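 note: 0% = cytokine-treated negative control wells and 100% = positive control rescue; higher means more ATP so stronger rescue from cytokine killing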
# CSC inhib: blocks cancer stem cells; cancer stem cell-like cells viability, luminescence; inhibition, % at 7.5 µM; 1.1% of 300,000 active; in the data active = inhibition above about 75%; tested in HMLE shEcad cells
# SKKanGAS inh: inhibitors of SKKanGAS S. pyogenes growth in kanamycin (SK-promoter or general growth effect) | BacTiter-Glo, 6 h | inhibition, % at 7.5 µM | 1.3% of 300,000 active | AID 1662;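 active = mean replicate score, as percent of positive control median, at least 50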;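 note: strain carries kanamycin resistance gene driven by streptokinase promoter and grows in 40 µg/ml kanamycin; loss of luminescence reflects streptokinase promoter inhibition or plain growth inhibition; 0% = median of DMSO wells and 100% = positive control at its reference dose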
# Mdm2 MdmX conf: confirmation of human Mdm2/MdmX interaction inhibitors; shares compounds with Mdm2 MdmX PPI; Mdm2-MdmX binding, luminescent assay; inhibition, % at 8 µM; 55% of 10,000 active; AID 489028; in the data active = inhibition above about 40%
# FLuc counter: full-length luciferase inhibition in Mdm2/MdmX counter-screen. shares compounds with Mdm2 MdmX PPI. SaOS-2 full-length luciferase counterscreen, luminescence. inhibition, % at 8 µM. 77% of 6,200 active;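 active = mean inhibition at 8 µM reaching about 37%, which flags the compound as non-specific, limit read from the data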;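 note: p53-null SaOS-2 cells with luciferase driven by a doxycycline-inducible promoter; compound on cells about two nights before reading with doxycycline added after day one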
# * hit, by the source's call; ? = inconclusive; / = no result shown.
SMILES,T cruzi inh,Calb FLC,Mdm2 MdmX PPI,Beta apoptosis,CSC inhib,SKKanGAS inh,Mdm2 MdmX conf,FLuc counter
C/C(=N\NC(=O)COc1ccccc1-c1ccccc1)c1ccc(O)cc1O,77.4*,-5.4,64.0*,80.8*,37.4,86.4*,46.6*,37.2*
CC1CCCC(C)N1C(=O)COC(=O)c1n[nH]c(=O)c2ccccc12 (configuration not stated),/,/,-10.2,-2.4,/,/,/,/
Cc1csc2nc(O)c(C(=O)NC3CCCCC3)c(=O)n12,-4.4,-0.2,62.9*,/,-3.1,0.1,65.8*,35.0
Cc1cc(NC(=O)c2ccc(C#N)cc2)n(-c2ccccn2)n1,2.8,7.6,63.3*,-0.8,-6.6,-10.4,-8.4,/
COc1cc2c3nnc(-c4ccccc4)c-3cn(Cc3ccccc3F)c2cc1OC,50.7,/,84.1*,15.8,23.2,/,53.0*,39.5*
C[C@H](CO)N1C[C@H](C)[C@@H](CN(C)Cc2ccncc2)Oc2c(NC(=O)C3CC3)cccc2C1=O,/,/,-19.9,-3.5,-20.0,/,/,/
N/C(=N\OC(=O)N1CCOCC1)c1ccccc1,45.2,-7.8,63.6*,1.9,26.4,1.6,6.5,/
O=C(Nc1ccccc1)c1nc[nH]c1C(=O)NCCCCCCNC(=O)c1[nH]cnc1C(=O)Nc1ccccc1,/,/,87.2*,20.7,/,/,33.5,/
CCOc1ccc(N(C)S(=O)(=O)c2ccc(-c3cc(C)no3)s2)cc1,-0.5,4.3,61.0*,14.9,62.0,-7.1,52.8*,83.6*
CCn1c(=O)cc(SCC(=O)N2CCN(C3CCCCC3)CC2)c2ccccc21,27.6,16.9,41.0,-9.7,/,-10.7,/,/
Cc1c(NC(=O)CN2CCN(C(c3ccccc3)c3ccccc3)CC2)c(=O)n(-c2ccccc2)n1C,-5.5,4.1,-30.3,-7.1,1.5,-3.9,/,/
COc1cccc2c1C(=O)c1c(O)c3c(c(O)c1C2=O)C[C@](O)(C(C)=O)C[C@H]3O[C@@H]1C[C@@H](N)[C@@H](O)[C@@H](C)O1,47.1,-32.9,100.4*,44.5,74.2,102.5*,99.8*,-0.8
COc1cc(/C=N/NC(=O)c2c(-c3ccccc3)noc2C)cc(OC)c1OC,2.5,-29.8,2.7,-6.2,-7.6,-3.2,/,/
Cn1c2ccccc2c(=O)c2c(=O)n(C3CCCCC3)c(-c3cccs3)nc21,?,42.5,58.5*,42.3,50.1,60.4*,69.3*,62.6*
Cc1ccc(NC(=S)NCCC(c2ccccc2)c2ccccc2)c(C)c1,37.3,-19.8,61.4*,5.1,15.0,65.8*,4.2,/
COc1ccc(-c2cc(C(=O)Nc3ccc(C(N)=O)cc3)c3ccccc3n2)cc1,14.2,-12.9,27.7,-9.1,9.6,12.4,/,/
Cc1cc(-c2onc(C)c2C(=O)N/N=C/c2ccccc2)no1,-7.9,-4.9,23.7,-1.4,-11.6,5.1,/,/
O=C(Nc1nc(-c2ccccn2)cs1)c1cc(Cl)ccc1[N+](=O)[O-],63.8*,-1.8,83.3*,93.2*,94.0*,95.0*,75.2*,32.3
COc1ccccc1NC(=O)c1c(N=Cc2ccccc2O)cnn1C,-4.9,-20.3,15.6,/,-2.7,-0.2,/,/
CCOC(=O)c1c2ccc(OCC(=O)N/N=C/c3ccc(C)cc3)cc2n2ccccc12,-14.5,30.9,83.8*,61.6,114.0*,2.2,78.8*,107.0*
CC1CCN(C(=O)COC(=O)Cn2cnc3ccccc32)CC1,/,/,20.8,-4.9,-0.1,/,/,/
O=C(C1CC(=O)N(C2CCCC2)C1)N1CCN(c2cccc(Cl)c2)CC1 (configuration not stated),-4.8,-1.6,11.4,-1.5,-2.6,-2.8,/,/
COc1ccc(CCN(C)C(=O)c2c(C)noc2C)cc1OC,/,/,24.9,1.5,/,/,/,/
COc1ccc(S(=O)(=O)N2CCCCC2)cc1NC(=O)c1[nH]c(C)c(C(C)=O)c1C,/,/,81.9*,/,/,/,59.4*,43.0*
COc1ccccc1NC(=S)N(Cc1ccco1)Cc1cc2cccc(C)c2[nH]c1=O,-6.6,0.0,-5.0,-6.1,-1.5,14.3,/,/
SMILES,T cruzi inh,Calb FLC,Mdm2 MdmX PPI,Beta apoptosis,CSC inhib,SKKanGAS inh,Mdm2 MdmX conf,FLuc counter
O=C(Nc1c2ccccc2nc2ccccc12)C(Cl)(Cl)Cl,21.8,-2.1,62.3*,?,/,-1.3,48.3*,33.7
CCN(CC)c1ccc(NC(=O)c2ccc3c(c2)OCO3)cc1,-0.9,-6.7,-29.9,12.1,42.6,-3.3,/,/
O=C(N/N=C/c1ccc(-c2ccc(S(=O)(=O)Nc3ncccn3)cc2)o1)c1cc2ccccc2cc1O,-13.6,21.6,54.5*,0.1,-4.6,8.8,36.2,/
O=C(Cc1ccccc1Cl)Nc1cc(S(=O)(=O)N2CCOCC2)ccc1N1CCOCC1,/,/,11.8,-0.9,/,/,/,/
COc1cc(NS(=O)(=O)c2ccc3c(c2)oc(=O)n3C)cc(OC)c1OC,-6.6,-0.8,57.2*,3.2,22.9,-2.0,20.1,/
C=CCn1c(C)cc(C(=O)CN2NS(=O)(=O)c3ccccc3C2=O)c1C,-3.9,-0.1,63.8*,30.6,-0.5,0.2,38.1,/
CCOc1ccc2nc(SC3CC(=O)N(c4ccc(OC)cc4)C3=O)sc2c1 (configuration not stated),48.7,3.4,65.6*,-7.5,-5.0,14.5,-27.7,/
Cc1ccc(-c2csc(NC(=S)NC(=O)/C=C/c3ccco3)n2)cc1,-44.8,1.9,59.2*,5.1,71.2,-1.0,51.4*,59.3*
Cc1ccc(C(=O)O)cc1NCc1ccncc1,-6.3,-10.6,-20.1,4.3,-18.8,0.5,/,/
COc1ccc2cc1Oc1ccc(cc1)CC1c3c(cc(OC)c4c3Oc3cc5c(cc3O4)CCNC5C2)CCN1C (configuration not stated),65.9*,9.1,100.3*,/,-2.7,17.2,99.7*,1.9
Cc1[nH]n(-c2ccccc2)c(=O)c1N=Nc1ccccc1O,47.1,-3.1,58.8*,/,/,67.6*,58.5*,42.4*
Cc1cc(C)cc(-c2nnc(SCC(=O)c3c(N)n(C4CC4)c(=O)[nH]c3=O)o2)c1,/,/,54.4*,/,/,/,14.2,/
O=C(O)c1ccc(OCc2cn3ccccc3n2)cc1,-21.4,-9.6,20.7,-5.9,-3.2,0.2,/,/
Cc1ccc(/C=C2\SC(=S)N(C3CCS(=O)(=O)C3)C2=O)o1 (configuration not stated),8.1,?,-5.1,-10.2,13.4,8.1,/,/
